Here are results for 13 compounds from PubChem BioAssay.

Assay [1] is described as follows: inhibitors of TNFa-induced NFkB p65 translocation, primary screen, imaging, HUVEC, MLSMR starter and 10KST1 sets (AID 438;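 active = inhibition above 20% together with a positive visual image hit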;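 also: compound added about 3h40 before a 20 min TNFalpha stimulation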;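 as to inhibition: signal is the nuclear over cytoplasmic p65 intensity ratio per well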). As to conditions: HUVEC TNFa-induced p65 nuclear translocation; cell count: measured here: nuclei count (cytotoxicity indicator), at 2.08 µM; inhibition: at 2 µM, stronger effect = higher value, 0% TNFa-plus-vehicle, 100% no-TNFa wells.
A short description of assay [2]: reduction of polyQ htt aggregates in cells – imaging, exon1htt(103Q)mCFP cells, high-content imaging, primary screen (AID 483;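 active = visual image review flags a hit and inhibition of aggregation exceeds 20%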;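 also: compound exposure lasted 3 days before fixation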;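 as to nuclei count: percent of the per-plate median nuclei count of sample wells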). As to conditions: exon1htt(103Q)mCFP cell line, aggregate imaging, at 2 µM; inhibition of aggregation: stronger effect = higher value; nuclei count: measured here: cell count, toxicity.
A short description of assay [3]: endothelial E-selectin expression blockers – imaging, HUVEC, immunofluorescence, MLSMR starter and 10KST1 sets, primary screen (AID 487).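 As to inhibition: signal is fraction of cell area covered by stained E-selectin grains.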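 As to nuclei count: 100% = median nuclei count of all wells on the same plate.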 As to conditions: HUVEC TNFalpha-induced E-selectin immunofluorescence imaging, at 2 µM; inhibition: stronger effect = higher value; nuclei count: measured here: cell number, toxicity.
Assay [4] has as its target Voltage-gated potassium channel subunit beta-2 (Rattus norvegicus) (UniProt P62483). The experiment in a line: inhibitors of rat Kvbeta2 reductase activity – biochemical, NADPH fluorescence, primary screen (AID 622;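 active = fluorescence slope higher than the sample average by over 3 SD, cut at about -0.22 in these data, passing the limit was not always enough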;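 also: slope of raw intensity against log time taken from 70 to 1610 s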). As to conditions: recombinant KvBeta, 4-cyanobenzaldehyde reduction, at 10 µM, stronger effect = higher value.
The target is the same in assay [5]. The experiment in a line: enhancers of rat Kvbeta2 NADPH turnover – biochemical, NADPH fluorescence, primary screen (AID 623;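 active = NADPH fluorescence slope more negative than the mean of all samples by about 3 SD, 99.7% confidence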;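 also: fluorescence intensity change per second fitted from 20 to 320 s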). Conditions: Recombinant KvBeta, NADPH fluorescence decrease slope, 10 min; at 10 µM; stronger effect = lower value.
Assay [6] deals with Alpha-2C adrenergic receptor (Homo sapiens) (UniProt P18825). Put plainly: compounds altering alpha2C-coupled GIRK flux – cell-based, HEK293 alpha2C/GIRK1/2, thallium flux, primary screen (AID 624;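 active = fluorescence slope after compound addition differing from the mean of all screened samples at 99.7% confidence, in either direction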;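 also: slope of fluorescence ratio to pre-addition baseline per second over 15 to 24 s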). Conditions: thallium flux BTC fluorescence, at 10 µM, actives lie on both sides.
Sequence of Alpha-2C adrenergic receptor (Homo sapiens) (P18825 whole entry, looked up): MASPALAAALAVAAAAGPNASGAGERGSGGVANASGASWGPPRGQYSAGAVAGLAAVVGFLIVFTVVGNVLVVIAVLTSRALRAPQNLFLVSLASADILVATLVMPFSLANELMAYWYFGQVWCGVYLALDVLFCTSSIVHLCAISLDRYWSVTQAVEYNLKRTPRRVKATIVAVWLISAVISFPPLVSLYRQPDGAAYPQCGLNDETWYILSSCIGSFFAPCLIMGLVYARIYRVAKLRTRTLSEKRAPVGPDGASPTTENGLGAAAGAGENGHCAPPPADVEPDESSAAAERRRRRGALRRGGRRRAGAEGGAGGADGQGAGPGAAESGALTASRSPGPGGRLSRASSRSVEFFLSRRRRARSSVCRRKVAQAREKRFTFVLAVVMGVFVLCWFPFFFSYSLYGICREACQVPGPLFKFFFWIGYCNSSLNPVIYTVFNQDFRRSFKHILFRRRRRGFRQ
A short description of assay [7]: inhibitors of larval lipid processing in zebrafish, primary screen, whole organism, PED6 fluorescence, gall bladder and intestine (AID 686;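 active = a full or partial loss of lipid-probe fluorescence in the fish gall bladder, intestine or both, judged by eye; inactive = no fluorescence loss, or compound toxic to the fish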;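 also: signal comes from phospholipase A2 cleavage of quenched PED6 carried via bile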). As to conditions: Zebrafish larvae PED6 lipid processing, fluorescence scoring; screened at 20 µM (by protocol). The procedure, abridged: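 Doses: 20 µM single dose. Test system: live zebrafish larvae aged 5-7 days, whole organism. Quantity: five larvae per well. Measured by: By-eye fluorescence microscopy. Reagent: ingested quenched lipid PED6 at 100 nM. Read-out: visual per-well fluorescence inhibition score. Times: overnight exposure of larvae to compound plus PED6.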

A short description of assay [8]: blockers of RIG-like receptor reporter activation – cell-based, Sendai virus stimulus, luciferase, 10K MLSCN set, TLR/RLR signaling modifier project, primary screen (AID 602276;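 active = inhibition at or above 50% at 10 µM; inactive = inhibition below 50%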;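 also: firefly luciferase from ISG56 promoter only with Renilla not read in this screen; 0% = Sendai virus plus DMSO and 100% = medium plus DMSO without virus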). Conditions: HEK293 RL24 IRF3 luciferase reporter, at 10 µM, stronger effect = higher value. Background: A reporter such as luciferase makes a cellular process visible.
The nature of assay [9]: TLR3 IRF3 reporter activation blockers – cell-based, poly I:C stimulus, luciferase, 10K MLSCN set, primary screen (AID 602277;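 active = inhibition of the reporter signal at or above 50%; inactive = inhibition below 50%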). As to conditions: HEK293-TLR3 RL24 IRF3 luciferase reporter, at 10 µM, stronger effect = higher value.

Calls of active or inactive are those of the source.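 The calls were made as follows, unless noted: active = visually confirmed hit in the image check and inhibition above 20%; inconclusive = visually confirmed hit but inhibition not above 20%; inactive = no visual hit in the image check.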

By inhibition is commonly meant the relative decrease from the control value, in per cent.

Sequence of Voltage-gated potassium channel subunit beta-2 (Rattus norvegicus) (P62483 whole entry, looked up): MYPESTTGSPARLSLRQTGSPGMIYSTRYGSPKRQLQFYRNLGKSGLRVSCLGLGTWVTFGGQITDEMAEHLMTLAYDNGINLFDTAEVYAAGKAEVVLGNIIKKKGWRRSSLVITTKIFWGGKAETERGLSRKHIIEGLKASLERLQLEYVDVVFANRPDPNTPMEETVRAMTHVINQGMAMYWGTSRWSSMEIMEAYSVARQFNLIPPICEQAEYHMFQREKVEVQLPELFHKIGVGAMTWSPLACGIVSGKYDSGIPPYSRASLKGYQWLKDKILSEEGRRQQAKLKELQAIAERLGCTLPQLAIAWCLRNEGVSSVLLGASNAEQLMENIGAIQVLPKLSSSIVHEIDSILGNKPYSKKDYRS

On to `O=C(Nc1ccc2[nH]c3c(c2c1)CCCC3)c1ccco1`, for which the cell count in assay [1] worked out at 446. Besides, the inhibition was -20.5% (inactive) in assay [1], 78.9% (active) in assay [3], -30.4% (inactive) in assay [8] and -98.2% (inactive) in assay [9]. In addition, in assay [2], the inhibition of aggregation is 31% (inactive). The nuclei count in [2] came out at 85.7%; in assay [3], 103%. Besides, the fluorescence slope in assay [4] was -0.288 (inactive). Moreover, the NADPH fluorescence slope in [5] was -4.7e-05 (inactive). The slope in assay [6] is 0.00582 (inactive). In assay [7], the result was inactive.
As for `CSc1nnc(-c2cnccn2)n1Cc1ccccc1`, in assay [1], the cell count is 386. The inhibition in assay [1] is 2.9% (inactive); in assay [3] it was 5.7% (inactive); in [8], -5.1% (inactive); in [9] it was 2.59% (inactive). For the same compound, in [2], the inhibition of aggregation is -2.6% (inactive). In addition, the nuclei count was 101% in [2] and 121% in assay [3]. For the same compound, the fluorescence slope in assay [4] was -0.481 (inactive). Also, the NADPH fluorescence slope in [5] was -5.6e-07 (inactive). The slope in [6] was 0.00544 (inactive). For the same compound, in assay [7], the call was inactive.
For `CCOC(=O)c1[nH]c2ccc(C)cc2c1NC(=O)CN1CCCCC1`, the cell count in assay [1] came to 672. The inhibition in assay [1] was 13.7% (inactive); in [3] it was -12% (inactive); in [8] it was 13.3% (inactive); in assay [9] it was 14.1% (inactive). The inhibition of aggregation in assay [2] was 5.6% (inactive). For the same compound, the nuclei count was 93.3% in assay [2] and 87.9% in assay [3]. The fluorescence slope in assay [4] was -0.349 (inactive). The NADPH fluorescence slope in assay [5] was -2.6e-05 (inactive). Besides, the slope in assay [6] was 0.00444 (inactive). The compound was classed as inactive in assay [7].
As for `CCSCc1nnc(SCC(=O)Nc2cccc(SC)c2)n1C`, the cell count in [1] was determined as 492. For the same compound, the inhibition in assay [1] was -5.8% (inactive); in assay [3] it was -43.2% (inactive); in [8] it was 9.84% (inactive); in [9], 18.9% (inactive). The inhibition of aggregation in [2] was 0.2% (inactive). Moreover, the nuclei count in [2] amounted to 101%; in assay [3], 147%. Also, the fluorescence slope in assay [4] was -0.452 (inactive). Further, the NADPH fluorescence slope in assay [5] is -4.6e-05 (inactive). Besides, the slope in assay [6] was 0.00484 (inactive). Also, in assay [7], the call was inactive.
On to `COc1ccc(N2C(=O)c3cccc4cccc(c34)C2=O)nn1`, for which, in [1], the cell count was 345. The inhibition in assay [1] is 1.5% (inactive); in assay [3], -81.4% (inactive); in [8], 9.08% (inactive); in assay [9], 20.4% (inactive). Besides, in assay [2], the inhibition of aggregation is 4.9% (inactive). The nuclei count came to 105% in assay [2] and 114% in assay [3]. The fluorescence slope in assay [4] was -0.421 (inactive). Moreover, the NADPH fluorescence slope in [5] is -2.8e-05 (inactive). Further, the slope in assay [6] is 0.00401 (inactive). For the same compound, the outcome in assay [7] was inactive.
In the case of `O=C(Nc1ccc2oc(=O)ccc2c1)c1cccnc1`, the cell count in [1] was 423. The inhibition in assay [1] is 7.5% (inactive); in assay [3], 1.2% (inactive); in [8], 6.9% (inactive); in assay [9], 0.246% (inactive). Also, the inhibition of aggregation in assay [2] is 4% (inactive). The nuclei count in assay [2] is 90.8%; in assay [3] it was 91.9%. Besides, the fluorescence slope in assay [4] was -0.434 (inactive). Further, the NADPH fluorescence slope in assay [5] is -8.3e-06 (inactive). The slope in [6] is 0.00437 (inactive). Moreover, the result in assay [7] was inactive.
Regarding `COc1ccc(NC(=O)Cn2nnc(-c3ccccc3F)n2)cc1Cl`, the cell count in assay [1] stood at 602. The inhibition in assay [1] is -9.3% (inactive); in assay [3] it was -59.1% (inactive); in [8], 7.23% (inactive); in assay [9], 38.7% (inactive). Further, the inhibition of aggregation in assay [2] is -0.1% (inactive). Also, the nuclei count in [2] is 92.6%; in assay [3], 107%. Also, the fluorescence slope in assay [4] is -0.382 (inactive). The NADPH fluorescence slope in [5] is 1.8e-05 (inactive). Besides, the slope in [6] is 0.00543 (inactive). Also, the result in [7] was inactive.
With `CSc1ccccc1NC(=O)CN(c1ccccc1)S(=O)(=O)N(C)C`, the cell count in [1] turned out to be 429. The inhibition is -0.8% (inactive) in assay [1], 4.1% (inactive) in assay [3], 15.6% (inactive) in [8] and 20.5% (inactive) in [9]. The inhibition of aggregation in assay [2] was 1.4% (inactive). The nuclei count in [2] worked out at 96%; in assay [3] it was 140%. The fluorescence slope in [4] was -0.356 (inactive). Besides, in assay [5], the NADPH fluorescence slope is 3.3e-06 (inactive). Besides, in [6], the slope was 0.00624 (inactive). The outcome in [7] was inactive.
Consider `Cc1cc(C)nc(N2CCC(C(=O)Nc3ccc(Oc4ccccc4)cc3)CC2)n1`, for which the cell count in assay [1] stood at 706. Besides, the inhibition was -15% (inactive) in [1], -54.3% (inactive) in [3], 13% (inactive) in assay [8] and 11% (inactive) in assay [9]. The inhibition of aggregation in assay [2] is -11% (inactive). The nuclei count was determined as 122% in assay [2] and 116% in assay [3]. For the same compound, the fluorescence slope in assay [4] was -0.432 (inactive). Further, the NADPH fluorescence slope in assay [5] was -5.6e-05 (inactive). Further, the slope in assay [6] is 0.00595 (inactive). Besides, the compound was classed as inactive in [7].
On to `CCOC(=O)c1oc2cc(OCC(N)=O)ccc2c(=O)c1-c1ccc(OC)c(OC)c1`, for which, in [1], the cell count turned out to be 411. The inhibition was 8.1% (inactive) in assay [1], -114% (inactive) in assay [3], 19.4% (inactive) in [8] and 22.5% (inactive) in [9]. In assay [2], the inhibition of aggregation was -10.4% (inactive). Further, the results for the nuclei count in assay [2] and in assay [3] were 106% and 102%, respectively. In assay [4], the fluorescence slope was -0.445 (inactive). In addition, in assay [5], the NADPH fluorescence slope was -0.000137 (inactive). Besides, in assay [6], the slope is 0.0045 (inactive). Also, the compound was classed as inactive in assay [7].
Regarding `c1ccc(-c2nnc(SCc3nc4ccccc4[nH]3)o2)cc1`, the cell count in assay [1] stood at 285. For the same compound, the inhibition is 8.2% (inactive) in assay [1], 34.3% (inactive) in assay [3], 12.6% (inactive) in assay [8] and -7.21% (inactive) in [9]. For the same compound, in [2], the inhibition of aggregation is -3.4% (inactive). For the same compound, the nuclei count amounted to 94.1% in assay [2] and 87.8% in assay [3]. In assay [4], the fluorescence slope is -0.304 (inactive). For the same compound, the NADPH fluorescence slope in assay [5] was -1.4e-05 (inactive). The slope in assay [6] is 0.00613 (inactive). The result in assay [7] was inactive.
For `Cc1onc(-c2c(F)cccc2Cl)c1C(=O)Nc1nc2c(s1)CCCC2`, in [1], the cell count was 250. For the same compound, the inhibition in [1] is 5.1% (inactive); in assay [3], 38.1% (inactive); in [8], -235% (inactive); in [9], 99.1% (active). Besides, in assay [2], the inhibition of aggregation is 14.6% (inactive). For the same compound, the figures for the nuclei count in [2] and in [3] were 101% and 77.9%, respectively. The fluorescence slope in [4] was -0.467 (inactive). Also, the NADPH fluorescence slope in assay [5] was -9.4e-06 (inactive). The slope in assay [6] was 0.00615 (inactive). The outcome in assay [7] was inactive.
As to `O=S1(=O)CCN2C(=N1)SC1=C2CCN(Cc2ccccc2)C1`, the cell count in assay [1] was determined as 514. Besides, the inhibition is -3% (inactive) in assay [1], -42.3% (inactive) in assay [3], 17% (inactive) in assay [8] and 13.7% (inactive) in assay [9]. Besides, the inhibition of aggregation in assay [2] is -3.2% (inactive). Besides, the nuclei count worked out at 91.4% in assay [2] and 144% in assay [3]. Further, in [4], the fluorescence slope is -0.434 (inactive). The NADPH fluorescence slope in assay [5] is -1e-05 (inactive). The slope in [6] was 0.00453 (inactive). In addition, the compound was called inactive in assay [7].
